pIC50: −log10 of the molar value.
Tests used:
[1] = tested on: Trypanosoma brucei brucei; assay: Antitrypanosomal activity against trypomastigote stage of Trypanosoma brucei brucei AnTat 1.9 assessed as decrease in parasite viability after 69 hrs by Alamar blue assay; assay type: functional, organism-based; conditions: AnTat 1.9, 69 h
Method in brief: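 AnTat 1.9 in MEM with Earle's salts plus 0.5 mM mercaptoethanol, 1.5 mM L-cysteine, 0.05 mM bathocuproine sulfate and 20% heat-inactivated horse serum, 37 °C, 5% CO2. Seeded 2000 parasites/100 µL with compounds in DMSO, in duplicate, 69 h, then Alamar Blue for 5 h.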

[2] = Selectivity index, ratio of CC50 for human HepG2 cells to IC50 for trypomastigote stage of Trypanosoma brucei brucei AnTat 1.9; assay type: toxicity; conditions: read-out: Ratio CC50/IC50
[3] = Selectivity index, ratio of CC50 for human HepG2 cells to IC50 for promastigote stage of Leishmania donovani MHOM/IN/00/DEVI; assay type: toxicity; conditions: read-out: Ratio CC50/IC50
THP-1 = assay: Cytotoxicity against human THP1 cells assessed as reduction in cell viability after 72 hrs by MTT assay; assay type: cell-based; conditions: thp-1, 72 h
Method in brief: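 THP1 cells in complete RPMI with PMA (final 50 ng/mL) at 10⁶ cells/mL, differentiated 48 h. Compounds in DMSO (final <0.5% v/v) then added for 72 h at 37 °C. MTT (0.5 mg/mL in FCS-free medium) 2 h, formazan dissolved in DMSO, A570 with 630 nm reference. Viability as % of untreated control; CC50 from dose-response curve; doxorubicin positive control.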

[4] = Selectivity index, ratio of CC50 for human HepG2 cells to IC50 for intramacrophage amastigote stage of Leishmania donovani infected in human THP1 cells; assay type: toxicity, cell-based; conditions: read-out: Ratio CC50/IC50
[5] = Electrochemical behavior of the compound assessed as redox potential corrected toward normal hydrogen electrode by cyclic voltammetry; assay type: physicochemical
HepG2 = assay: Cytotoxicity against human HepG2 cells assessed as reduction in cell viability after 72 hrs by MTT assay; assay type: cell-based; conditions: hepg2, 72 h
Method in brief: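 HepG2 cells in RPMI with 10% FCS, L-glutamine and penicillin/streptomycin, 37 °C, 6% CO2. After 24 h, compounds in DMSO (final <0.5% v/v) added for 72 h, in duplicate. Precipitate checked, MTT (0.5 mg/mL) 2 h, formazan dissolved in DMSO, A570 with 630 nm reference. Viability as % of untreated control; CC50 from dose-response curve; doxorubicin positive control.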

Leishmania donovani [6] = assay: Antileishmanial activity against wild type promastigote stage of Leishmania donovani MHOM/SD/62/1S-CL2D LdBOB after 72 hrs by resazurin dye based assay; assay type: functional, organism-based
Method in brief: (§1)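 Clonal L. donovani LdBOB promastigotes grown at 26 °C in modified M199. NTR1 and NTR2 overexpressers kept in nourseothricin 100 µg/mL. Triplicate 10 mL cultures seeded at 5×10^4 parasites/mL with drug for 72 h. Aliquots received 50 µM resazurin, read by fluorescence (ex 528/em 590 nm) after 4 h. Background-corrected 2-parameter fit gave EC50; at least two repeats, mean ± SD.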

[7] = Substrate activity at recombinant nitroreductase 2 in promastigote stage of Leishmania donovani MHOM/SD/62/1S-CL2D LdBOB assessed as inhibition of parasite growth after 72 hrs by resazurin dye based assay; method in brief: as §1
[8] = Substrate activity at recombinant type-1 nitroreductase in promastigote stage of Leishmania donovani MHOM/SD/62/1S-CL2D LdBOB assessed as inhibition of parasite growth after 72 hrs by resazurin dye based assay; method in brief: as §1
Leishmania donovani [9] = assay: Antileishmanial activity against promastigote stage of Leishmania donovani MHOM/IN/00/DEVI assessed as inhibition of parasite metabolic activity after 72 hrs by MTT assay; assay type: functional, organism-based
Method in brief: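 MHOM/IN/00/DEVI log-phase promastigotes in Schneider's medium with 20% FCS, 2 mM L-glutamine and antibiotics. Seeded at 10⁶ parasites/mL with compounds in DMSO (final <0.5% v/v), in duplicate, 72 h at 27 °C. MTT added for 4 h, stopped with 50% isopropanol–10% SDS, A570 read. IC50 by nonlinear regression, mean of three independent experiments.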

Leishmania infantum = assay: Antileishmanial activity against axenic amastigote stage of Leishmania infantum assessed as inhibition of parasite metabolic activity after 48 hrs by luciferase reporter gene based luminescence assay; assay type: functional, organism-based
Method in brief: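 L. infantum promastigotes in log phase switched to RPMI 1640 pH 5.4 for 24 h at 24 °C, then 24 h at 37 °C to give axenic amastigotes. Seeded at 2.106 parasites/mL with compounds in DMSO (final <0.5% v/v), in duplicate, 48 h at 37 °C. Wells checked for precipitate, luciferase luminescence read, IC50 by non-linear regression as mean.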

[10] = Selectivity ratio of IC50 for wild type promastigote stage of Leishmania donovani MHOM/SD/62/1S-CL2D LdBOB to substrate activity at recombinant type-1 nitroreductase in promastigote stage of Leishmania donovani MHOM/SD/62/1S-CL2D LdBOB; assay type: toxicity
Method in brief: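 LdBOB promastigotes grown at 26 °C in modified M199. NTR1- and NTR2-overexpressing lines were kept with 100 µg/mL nourseothricin. Triplicate 10 mL cultures seeded at 5×10^4 parasites/mL with drug for 72 h. Aliquots given 50 µM resazurin, fluorescence (ex 528/em 590 nm) read after 4 h. EC50 from a background-corrected 2-parameter fit; at least two repeats, mean plus SD.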

[11] = Selectivity index, ratio of CC50 for human HepG2 cells to IC50 for axenic amastigote stage of Leishmania infantum; assay type: toxicity; conditions: read-out: Ratio CC50/IC50
Leishmania donovani [12] = assay: Antileishmanial activity against intramacrophage amastigote stage of Leishmania donovani infected in human THP1 cells after 120 hrs by Giemsa staining based microscopy; assay type: functional, organism-based; conditions: THP-1, 120 h
Method in brief: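 THP-1 cells differentiated with PMA (final 50 ng/mL) for 48 h at 37 °C, 6% CO2. Infected 10:1 with L. donovani promastigotes acidified 24 h at 27 °C in Schneider 20% FCS pH 5.4. After 24 h, compounds added in duplicate (DMSO <0.5% v/v) for 120 h.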

| Compound | pIC50 [1] | selectivity ratio [2] | selectivity ratio [3] | CC50 (THP-1) | selectivity ratio [4] | Activity [5] | CC50 (HepG2) | pIC50 (Leishmania donovani [6]) | pIC50 [7] | pIC50 [8] | pIC50 (Leishmania donovani [9]) | pIC50 (Leishmania infantum) | Ratio IC50 [10] | selectivity ratio [11] | pIC50 (Leishmania donovani [12]) |
| --- | --- | --- | --- | --- | --- | --- | --- | --- | --- | --- | --- | --- | --- | --- | --- |
| O=[N+]([O-])c1c(CS(=O)(=O)c2ccccc2)nc2c(-c3ccncc3)cc(Cl)cn12 | 6.60 | > 200 | > 41.7 | > 25000 nM | > 21.7 | -0.64 V | > 50000 nM | 5.82 | 5.70 | 7.40 | 5.92 | 5.52 | 20 to 40 | > 16.7 | 5.64 |
| O=[N+]([O-])c1c(CS(=O)(=O)c2ccccc2)nc2c(-c3cccc(CO)c3)cc(Cl)cn12 | 6.82 | > 167 | > 19.2 | > 15000 nM |  | -0.7 V | > 25000 nM | 5.85 | 5.72 | 7.15 | 5.89 |  | 20 to 40 | > 17.9 | < 5.00 |

— ChEMBL document CHEMBL4270592, “8-Aryl-6-chloro-3-nitro-2-(phenylsulfonylmethyl)imidazo[1,2-a]pyridines as potent antitrypanosomatid molecules bioactivated by type 1 nitroreductases” (Eur J Med Chem, 2018)
